# Assay results as given in ChEMBL document CHEMBL1135992, “Quantitative structure-activity relationship analysis of functionalized amino acid anticonvulsant agents using k nearest neighbor and simulated annealing PLS methods” (2002).
# What was measured:
# Type in all cases: functional
# Mus musculus [1] = experiment: Anticonvulsant activity in mice following i.p. treatment and Maximal Electroshock Seizure (MES) test.
# Outline: (§1)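 Mice (18–25 g) received the compound ip as a suspension in 0.5% (w/v) methylcellulose in water. A 60-cycle alternating current of 50 mA was applied for 0.2 s. Protection was defined as abolition of the hindlimb tonic extensor component. […] ED50 and 95% confidence interval were calculated by Finney's methods.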
# Mus musculus [2] = experiment: In vivo anticonvulsant activity in male albino mice using the maximal electroshock (MES) test after intraperitoneal administration; conditions: ip
# Outline: (§2)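 Mice (18–25 g) received the test agent intraperitoneally as a suspension in 0.5% (w/v) methylcellulose in water. A 60-cycle alternating current at 50 mA was applied for 0.2 s, and protection meant abolition of the hindlimb tonic extensor component. The ED50 was determined at the time of peak effect in groups of at least eight mice. At least two doses fell between 100% and 0% protection, and the 95% confidence interval was calculated by Finney's method.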
# Mus musculus [3] = experiment: In vivo anticonvulsant activity in male albino mice using the maximal electroshock seizure(MES) test upon intraperitoneal administration, expressed as logarithm of effective dose; outline: as §2
# Mus musculus [4] = experiment: In vivo anticonvulsant activity in male albino mice using the maximal electroshock seizure(MES) test upon intraperitoneal administration, expressed as logarithm of effective dose; value ranges from 2.10 to 2.63
# Mus musculus [5] = experiment: In vivo anticonvulsant activity in male albino mice using the maximal electroshock seizure(MES) test upon intraperitoneal administration (exp-2); conditions: ip; outline: as §2
# Mus musculus [6] = experiment: In vivo anticonvulsant activity in male albino mice using the maximal electroshock seizure(MES) test upon intraperitoneal administration (exp-1); conditions: ip; outline: as §2
# Mus musculus [7] = experiment: In vivo anticonvulsant activity in male albino mice using the maximal electroshock (MES) test after intraperitoneal administration; value ranges from 76.8-120; conditions: ip; outline: as §2
# Mus musculus [8] = experiment: In vivo anticonvulsant activity in male albino mice using the maximal electroshock (MES) test after intraperitoneal administration; value ranges from 21.4-40.8; conditions: ip
# Mus musculus [9] = experiment: In vivo anticonvulsant activity in male albino mice using the maximal electroshock seizure(MES) test upon intraperitoneal administration; value ranges from 14.6 to 41; conditions: ip; outline: as §1
# Mus musculus [10] = experiment: In vivo anticonvulsant activity in male albino mice using the maximal electroshock seizure(MES) test upon intraperitoneal administration (exp 2); conditions: ip; outline: as §1
# Mus musculus [11] = experiment: In vivo anticonvulsant activity in male albino mice using the maximal electroshock seizure(MES) test upon intraperitoneal administration, expressed as logarithm of effective dose; value ranges from 2.58 to 3.06; outline: as §2
# Mus musculus [12] = experiment: In vivo anticonvulsant activity in male albino mice using the maximal electroshock seizure(MES) test upon intraperitoneal administration (exp 1); conditions: ip; outline: as §1
# Mus musculus [13] = experiment: In vivo anticonvulsant activity in male albino mice using the maximal electroshock (MES) test after intraperitoneal administration; value ranges from 457.7-715; conditions: ip
# Mus musculus [14] = experiment: In vivo anticonvulsant activity in male albino mice using the maximal electroshock seizure(MES) test upon intraperitoneal administration, expressed as logarithm of effective dose; value ranges from 2.01 to 2.63
# Mus musculus [15] = experiment: In vivo anticonvulsant activity in male albino mice using the maximal electroshock (MES) test after intraperitoneal administration; value ranges from 26.7-37.8; conditions: ip
# Mus musculus [16] = experiment: In vivo anticonvulsant activity in male albino mice using the maximal electroshock seizure(MES) test upon intraperitoneal administration; conditions: ip; outline: as §1
# Mus musculus [17] = experiment: In vivo anticonvulsant activity in male albino mice using the maximal electroshock (MES) test after intraperitoneal administration; value ranges from 34.9-54.3; conditions: ip; outline: as §2
# Mus musculus [18] = experiment: In vivo anticonvulsant activity in male albino mice using the maximal electroshock (MES) test after intraperitoneal administration (exp 2); conditions: ip; outline: as §1
# Mus musculus [19] = experiment: In vivo anticonvulsant activity in male albino mice using the maximal electroshock (MES) test after intraperitoneal administration (exp 1); conditions: ip; outline: as §1
# Mus musculus [20] = experiment: In vivo anticonvulsant activity in male albino mice using the maximal electroshock seizure(MES) test upon intraperitoneal administration; value ranges from 74.3 to 99.1; conditions: ip; outline: as §1
Structure (SMILES),Log ED50 (Mus musculus [1]) [uM kg-1],Log ED50 (Mus musculus [3]) [uM kg-1],other results
CC(=O)NC(C)C(=O)NCCCc1ccccc1 (configuration not stated),2.55,–,ED50 (Mus musculus [2]): 87.6 mg/kg
CC(=O)NC(Nc1ccc(N)cc1)C(=O)NCc1ccccc1 (configuration not stated),2.75,–,ED50 (Mus musculus [2]): 176 mg/kg
CC(=O)NC(C(=O)NCc1ccccc1)c1ccco1 (configuration not stated),–,1.58,–
CC(=O)N(C)C(C)C(=O)NCc1ccccc1 (configuration not stated),–,–,Log ED50 (Mus musculus [4]): 2.63 uM kg-1; ED50 (Mus musculus [5]): < 100 mg/kg; ED50 (Mus musculus [6]): > 30 mg/kg
CC(=O)NC(Nc1cccc(N)c1)C(=O)NCc1ccccc1 (configuration not stated),2.5,–,ED50 (Mus musculus [7]): 98.6 mg/kg
CNC(C)C(=O)NCc1ccccc1 (configuration not stated),2.21,–,ED50 (Mus musculus [8]): 31.2 mg/kg
CN1CSCC1C(=O)NCc1ccccc1 (configuration not stated),–,2.09,ED50 (Mus musculus [9]): 29.1 mg/kg
COCC(NC(C)=O)C(=O)N(C)Cc1ccccc1 (configuration not stated),–,–,ED50 (Mus musculus [10]): < 300 mg/kg; Log ED50 (Mus musculus [11]): 3.06 uM kg-1; ED50 (Mus musculus [12]): > 100 mg/kg
CONC(NC(C)=O)C(=O)NCc1ccccc1 (configuration not stated),1.39,–,–
CC(=O)NC(C)C(=O)NCc1ccccc1 (racemic),–,2.54,–
CC(=O)NC(C(=N)NOC(C)=O)C(=O)NCc1ccccc1 (configuration not stated),2.66,–,ED50 (Mus musculus [13]): 140 mg/kg
CC(=O)NC(NNC(=O)OCc1ccccc1)C(=O)NCc1ccccc1 (configuration not stated),2.18,–,–
COCC(NC=O)C(=O)NCc1ccccc1 (configuration not stated),–,–,ED50 (Mus musculus [10]): < 100 mg/kg; Log ED50 (Mus musculus [14]): 2.63 uM kg-1; ED50 (Mus musculus [12]): > 30 mg/kg
CC(=O)NC(C(=O)NCc1ccccc1)n1cccc1 (configuration not stated),2.47,–,–
CC(=O)NC(C(=O)NCc1ccccc1)c1ccc(C)[nH]1 (configuration not stated),–,2.12,–
CC(=O)NC(C(=O)NCc1ccccc1)N1CC=CO1 (configuration not stated),2.05,–,ED50 (Mus musculus [15]): 31.4 mg/kg
CC(=O)NCC(C)C(=O)NCc1ccccc1 (configuration not stated),–,3.06,ED50 (Mus musculus [16]): 270 mg/kg
CC(=O)NC(C(=O)NCc1ccccc1)N(N)c1ccccc1 (configuration not stated),2.14,–,ED50 (Mus musculus [17]): 42.8 mg/kg
CC(N)C(=O)NCc1ccccc1 (configuration not stated),3.23,–,ED50 (Mus musculus [18]): < 300 mg/kg; ED50 (Mus musculus [19]): > 100 mg/kg
C=CC(=O)NC(COC)C(=O)NCc1ccccc1 (configuration not stated),–,–,ED50 (Mus musculus [10]): < 300 mg/kg; Log ED50 (Mus musculus [11]): 3.06 uM kg-1; ED50 (Mus musculus [12]): > 100 mg/kg
CC(=O)NC(C(=O)NCc1ccccc1)c1ccccn1 (configuration not stated),–,1.58,–
CC(=O)NC(C(=O)NCc1ccccc1)c1ccsc1 (configuration not stated),–,2.48,–
CCC(NC)C(=O)NCc1ccccc1 (configuration not stated),2.69,–,ED50 (Mus musculus [18]): < 100 mg/kg; ED50 (Mus musculus [19]): > 30 mg/kg
CCNC(NC(C)=O)C(=O)NCc1ccccc1 (configuration not stated),2.23,–,–
CCN(C(C)=O)C(C)C(=O)NCc1ccccc1 (configuration not stated),–,2.53,ED50 (Mus musculus [20]): 85 mg/kg
C/C(S)=N\C(C(=O)NCc1ccccc1)c1ccco1 (configuration not stated),–,1.8,–
CC(=O)NC(C(=O)NCc1cccc(F)c1)c1ccco1 (configuration not stated),–,1.66,–
CC(=O)NC(C(=O)NCc1ccccc1)n1cccn1 (configuration not stated),1.78,–,–
CC(=O)NC(C(=O)NCc1ccccc1)c1ccc[nH]1 (configuration not stated),–,1.77,–
CC(=O)NC(C(=O)NCc1ccccc1)c1ncco1 (configuration not stated),–,1.58,–
